High-throughput results deposited in PubChem BioAssay by several laboratories.
Compounds with a hit are over-represented: about 1.6% of the library has one in this group of screens.
sEH activator: activators of human soluble epoxide hydrolase. purified human sEH enzymatic activity, activator screen. actives 0.04% (n = 91,000). activation, % at 2 µM. AID 717; in the data active = activation above about 37%
Target sequence (P34913 whole entry, looked up): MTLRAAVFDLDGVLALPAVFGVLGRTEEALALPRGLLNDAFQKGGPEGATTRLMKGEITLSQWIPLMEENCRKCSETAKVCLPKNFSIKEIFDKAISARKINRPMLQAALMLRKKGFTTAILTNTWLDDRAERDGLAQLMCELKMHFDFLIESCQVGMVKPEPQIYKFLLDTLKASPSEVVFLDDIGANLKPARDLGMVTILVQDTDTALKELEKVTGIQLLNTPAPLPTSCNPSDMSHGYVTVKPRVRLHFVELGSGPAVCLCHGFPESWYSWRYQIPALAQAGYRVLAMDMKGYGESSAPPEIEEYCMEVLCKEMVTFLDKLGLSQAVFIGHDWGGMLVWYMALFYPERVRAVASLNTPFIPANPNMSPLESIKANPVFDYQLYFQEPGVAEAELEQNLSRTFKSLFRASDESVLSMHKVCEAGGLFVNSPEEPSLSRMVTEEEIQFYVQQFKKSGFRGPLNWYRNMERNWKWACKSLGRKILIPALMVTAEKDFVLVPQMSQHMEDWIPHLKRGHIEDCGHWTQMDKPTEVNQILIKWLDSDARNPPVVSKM
HIV Rev-RRE inh: disrupts HIV-1 Rev binding to RRE RNA; P05866; Rev peptide-RRE RNA binding, FRET; AID 704; actives 0.79% (n = 97,000); inhibition, % at 8 µM;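 active = inhibition above the screen-wide mean plus 3 SD, cut at about 35% in these data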;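 also: 0% = median DMSO wells and 100% = median Neomycin B control wells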
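Test system: Cy5-tagged RRE RNA duplex with fluorescein-tagged Rev peptide; Probe or stimulus: labelled Rev peptide; Schedule: 5 min preincubation and 15 min binding, 25 °C; Signal: FRET fluorescence readout; Evaluation: % inhibition from 671/540 nm acceptor-to-donor ratio, scaled between controls; Control set: DMSO and neomycin B.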
Smad3 inh: Smad3 (human) transcription factor binding inhibition; P84022; TR-FRET Smad3/Dy647-FoxH1 peptide binding, europium anti-His; inhibition, % at 25 µM; actives 0.29% (n = 88,000); AID 630;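 active = compounds that reduce the energy-transfer binding signal between the protein and its labelled peptide by more than half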;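 also: 0% = Smad3 plus labelled peptide maximal FRET and 100% = peptide-only background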
sEH inh: inhibitors of human soluble epoxide hydrolase; P34913; AID 707; recombinant human sEH enzymatic activity assay; actives 0.34% (n = 91,000); inhibition, % at 2 µM; in the data active = inhibition above about 80%
CD11b adhes enh: increases human CD11b/CD18 adhesion to fibrinogen; actives 0.07% (n = 93,000); activation, % at 10 µM; P05107+P11215; K562 CD11b/CD18 adhesion to fibrinogen, ATPlite luminescence;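 active = 10 µM primary screen giving 50% or more activity, confirmed by 40% or more on retest at that dose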
Mac1 fbg inh: CD11b/CD18-fibrinogen binding inhibition; P05107+P11215; AID 1497; actives 0.54% (n = 93,000); inhibition, % at 10 µM; K562 CD11b/CD18 adhesion to fibrinogen, ATPlite luminescence; Mn2+ added to activate the integrin;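 active = primary inhibition of 50% or more at 10 µM, then 40% or more on retest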
The depositor's hits bear a star; / = not tested or not shown; [ ] = remark or other dose.

SMILES	sEH activator	HIV Rev-RRE inh	Smad3 inh	sEH inh	CD11b adhes enh	Mac1 fbg inh
C[C@H](NCCN(C)C)[C@@H]1CC[C@@H]2[C@H]3CCc4cc(O)ccc4[C@@H]3CC[C@]21C	/	/	-16	/	/	/
CC(C)=C[C@H]1[C@H](C(=O)Oc2ccccc2C(C)C)C1(C)C	/	/	-19	/	/	/
COc1ccc(-c2nc(N3CCOCC3)nc3nn4c(C)c(CCC(=O)O)c(C)nc4c23)cc1	/	/	9	/	/	/
Cc1cccc(N/C=C/C(=O)c2cccs2)c1C	/	/	/	/	-11	93
Cc1ccc(-c2nc(-c3ccccn3)no2)cc1Cl	-1	5	-3	3	-3	71*
O=C(CCSCCc1ccccn1)Nc1ccc(Cl)cn1	-13	1	54*[fluorescence artefact?]	12	-9	3
CC(=O)c1cc(NC(=O)c2cccc(C(F)(F)F)c2)c(=O)oc1/C=C/N(C)C	4	127*[fluorescence artefact?]	/	-2	/	/
O=C(NCc1ccc2[nH]c3c(c2c1)CCCC3)N1CCOCC1	/	39*	34	/	-3	-24
Cc1nc2c(cnn2-c2ccccc2Cl)c(=O)n1-c1ccc(N2CCC(C)CC2)cc1	7	5	8	-7	-3	-6
CCOCCCn1c(=N)c(C(=O)NCCN2CCOCC2)cc2c(=O)n3cccc(C)c3nc21	-2	10	11	4	/	/
CC(Cc1cccs1)NC(=O)Nc1ccc(F)cc1 (configuration not stated)	-65	9	5	64	-1	-3
CC(C)CCNC(=O)C(c1cccnc1)N(Cc1ccccc1)C(=O)Cn1nnc2ccccc21 (configuration not stated)	-11	0	9	11	/	/
N#CNC(N)=Nc1ccc(Cl)cc1	/	/	3	/	/	/
NS(=O)(=O)c1ccc(NCc2ccccc2OCc2ccc(F)cc2)cc1	-2	14	/	3	-6	65*
NS(=O)(=O)C1=C(Cl)CC2=NC(CCC(=O)O)=NS(=O)(O)=C2C1	/	/	16	/	/	/
Cn1cccc1/C=C1\CCC/C(=C\c2cccn2C)C1=O	6	136*[fluorescence artefact?]	5	-9	0	22
Cc1noc(C)c1COc1cccc(C(=O)NCc2ccccc2Cl)c1	-86	5	4	86*	3	-18
CCOC(=O)N1CCC(Nc2nc3ccccc3nc2NS(=O)(=O)c2ccc(Cl)cc2)CC1	-5	5	2	0	0	92*
CCOCCCNc1nc2c(C)cccn2c(=O)c1/C=C1\SC(=S)N(CC(C)C)C1=O	-6	44*	/	10	-1	3
CCCCn1nc(-c2ccccc2)c2nc3ccccc3nc21	4	97*[fluorescence artefact?]	-7	-5	7	-3
c1ccc(OCCn2cnc3ccccc32)cc1	-3	3	11	6	1	-40
CN(C)Cc1c[nH]c2nc[nH]c(=O)c12	/	/	68*	/	/	/
CCOC(=O)c1c2c(n3ccccc13)C(=O)c1ccccc1C2=O	/	/	9	/	/	/
Cc1nnc(C)n1N1C(=O)c2cccc3cccc(c23)C1=O	-9	10	5	8	-3	0
COc1ccc(CC(NC(C)=O)C(=O)NC2CCN(C(=O)Nc3ccc(Cl)cc3)CC2)cc1OC (configuration not stated)	-8	0	79*	9	-1	10
SMILES	sEH activator	HIV Rev-RRE inh	Smad3 inh	sEH inh	CD11b adhes enh	Mac1 fbg inh
CC(=Nc1cccc(C)c1)c1sc2ccccc2c1O	-6	25	-6	6	0	11
Cc1cccc(Oc2coc3cc(OC(=O)c4cc5ccccc5oc4=O)ccc3c2=O)c1	-14	12	/	13	53*	-11
Clc1ccc(CN2CCN(c3ncnc4scc(-c5cccs5)c34)CC2)cc1	-3	3	8	3	-4	64
CC(C)[C@@]12CC[C@]3(CC[C@@H]4[C@](C)(CCC[C@@]4(C)C(=O)O)[C@@H]3C1)[C@@H](CN)C2	/	/	15	/	/	/
C[C@@H](C[C@H](N)C(=O)O)C(=O)O	/	/	-6	/	/	/
N#Cc1ccc(OC(=O)c2ccc(N=C(N)N)cc2)cc1	/	/	-2	/	/	/
COC(=O)C1CSc2[nH]c(=O)sc2C1c1ccccc1 (configuration not stated)	-1	79*	/	4	1	-3
Cc1cc(=O)oc(C)c1C(=O)Nc1ccc2ncccc2c1	-3	125*[fluorescence artefact?]	-20	3	-4	-10
Cc1ccc2nc(/C(C#N)=C\c3ccc(N4CCOCC4)o3)[nH]c2c1	-31	135*[fluorescence artefact?]	19	31	/	/
CN1CCC[C@H]1c1cccnc1.O=C(O)c1ccccc1O.O=C([OH2+])c1ccccc1O.O=C([OH2+])c1ccccc1O.[Mn+2]	/	/	-10	/	/	/
CCC(=O)[C@@H](c1ccccc1)c1ccccn1	/	/	-7	/	/	/
COc1cccc(-c2csc(N3CCN(C(=O)NC45CC6CC(CC(C6)C4)C5)CC3)n2)c1	-81	-1	13	82*	/	/
CCCC(=O)NC(c1cccs1)c1cc([N+](=O)[O-])c2cccnc2c1O (configuration not stated)	/	/	/	/	-2	-13
COc1ccc(N2CCC(CNC(=O)Nc3cccc(OC)c3)C2)cc1 (configuration not stated)	-86	-1	3	86*	-1	2
CS(=O)(=O)N(Cc1ccc(C(=O)NCc2ccco2)cc1)c1ccccc1	-19	2	-3	19	/	/
CCOC(=O)c1c2c(n(C)c1COC)C(=O)C(=O)c1ccc(Br)cc1-2	5	12	75*	-3	/	/
O=C(NCCO)c1ccc(Cl)cc1	/	/	58*	/	/	/
c1cncc(-c2cc(-c3cc(-c4cccnc4)n[nH]3)[nH]n2)c1	/	/	8	/	/	/
CN(C)CCNC(=O)Nc1ccc(Cl)c(Cl)c1	-4	4	/	6	-3	-1
O=C(Cc1cccs1)Nc1nc(-c2ccc(F)cc2F)cs1	2	18	4	2	-6	65*
C[C@H]1[C@H](C)CC[C@@]2(C(=O)O)CC[C@@]3(C)C(=CC[C@H]4[C@]5(C)C[C@H](O)[C@@H](O)[C@@](C)(CO)[C@H]5[C@H](O)C[C@@]43C)[C@H]12	/	/	86*	/	/	/
N=c1oc2c3c4c(cc2cc1C(=O)Nc1ccccc1)CCCN4CCC3	14	127*[fluorescence artefact?]	/	-18	29	-6
O=C(O)C(Cc1ccccc1)N1C(=O)/C(=C/c2cccc3ccccc23)SC1=S (configuration not stated)	-7	3	/	9	-5	91*
COc1ccccc1-n1c(SCC(=O)NC(C)(C)C)nc(O)cc1=O	/	2	-7	/	-4	-7
Cc1sc2ncnc(NCCc3ccc(S(N)(=O)=O)cc3)c2c1C	-15	-2	/	16	-5	51*
CN(C)c1ccc(C(=C2C=CC(=[N+](C)C)C=C2)c2c(O)c(S(=O)(=O)O)cc3cc(S(=O)(=O)O)ccc23)cc1	/	/	34	/	/	/
CC(=O)NC(=S)Nc1ccc(NC(=O)COc2ccc(Cl)cc2Cl)cc1	-82	-3	/	82*	53*	12
CCc1ccc(-n2nc3ccc(NC(=O)c4ccc5c(c4)OCO5)cc3n2)cc1	-6	15	4	7	1	-7
